One block for each compound: values may come before it. Activity calls are given as the source filed them. No cut-off for these calls is given here.
Experiments:
[1] = target: T1, Aldo-keto reductase family 1 member B1 (Homo sapiens, UniProt P15121); assay: Inhibition of human recombinant AKR1B1 expressed in Escherichia coli using DL-glyceraldehyde as substrate after 5 mins by spectrophotometry
Summary of the method: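 Enzyme inhibition was tested with recombinant human AKR1B1, using the natural substrate glyceraldehyde.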

[2] = target: T1, Aldo-keto reductase family 1 member B1; assay: Inhibition of human AKR1B1 expressing in PAR40 C57BL6 mouse lens assessed as inhibition of glucose-induced sorbitol accumulation at 25 to 50 uM after 72 hrs by colorimetric assay; conditions: Lens of camera-type eye
Summary of the method: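 Lenses were taken from transgenic mice overexpressing human AKR1B1, and from wild-type mice. They were cultured ex vivo with 27.5 mM glucose and given vehicle (H₂O) or compound at 25 and 50 μM for 72 h. Sorbitol accumulation was measured.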

[3] = target: T2, Aldo-keto reductase family 1 member A1 (Homo sapiens) (UniProt P14550); assay: Inhibition of AKR1A1 (unknown origin) using DL-glyceraldehyde as substrate at 15 uM after 5 mins by spectrophotometry
T2 sequence (whole entry): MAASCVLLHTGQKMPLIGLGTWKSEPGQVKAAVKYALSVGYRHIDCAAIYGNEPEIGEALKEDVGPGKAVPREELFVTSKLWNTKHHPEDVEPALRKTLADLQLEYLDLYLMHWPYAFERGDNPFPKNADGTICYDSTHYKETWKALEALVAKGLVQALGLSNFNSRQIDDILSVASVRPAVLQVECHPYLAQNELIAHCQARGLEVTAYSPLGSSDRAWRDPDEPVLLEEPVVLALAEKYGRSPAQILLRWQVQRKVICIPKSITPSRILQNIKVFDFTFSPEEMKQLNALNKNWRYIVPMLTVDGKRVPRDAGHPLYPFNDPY

[4] = target: Aldo-keto reductase family 1 member B10 (Homo sapiens) (UniProt O60218); assay: Inhibition of AKR1B10 (unknown origin) using DL-glyceraldehyde as substrate at 15 uM after 5 mins by spectrophotometry
[5] = Stability of the compound in aqueous sulfuric acid solution assessed as compound remaining at 250 uM at pH 0.33 at 80 degC after 6 days by HPLC analysis; type: physicochemical; conditions: read-out: Stability
Summary of the method: (§1)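 Compound kept in aqueous sulfuric acid (pH = 0.33) with heating at 80 °C. Intact compound remaining was quantified by HPLC against calibration curves.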

[6] = target: Aldo-keto reductase family 1 member B1 (Mus musculus) (UniProt P45376); assay: Inhibition of AKR1B1 in mouse RAW264.7 cells assessed as inhibition of sorbitol accumulation at 50 uM after 24 hrs by colorimetric assay; type: cell-based
Summary of the method: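 Raw264.7 murine macrophages were incubated with compound for 24 h, then harvested. Intracellular sorbitol accumulation served as the read-out of AKR1B1 activity.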

[7] = Drug degradation in aqueous sulfuric acid solution at 250 uM at pH 0.33 at 80 degC after 15 mins by HPLC analysis; type: physicochemical; conditions: read-out: Drug degradation; summary of the method: as §1
[8] = Drug degradation in aqueous sulfuric acid solution at 250 uM at pH 0.33 at 80 degC after 30 mins by HPLC analysis; type: physicochemical; conditions: buffer, pH 0.33, 0.5 h; summary of the method: as §1

Chain of Aldo-keto reductase family 1 member B10 (Homo sapiens) (O60218 whole entry, looked up): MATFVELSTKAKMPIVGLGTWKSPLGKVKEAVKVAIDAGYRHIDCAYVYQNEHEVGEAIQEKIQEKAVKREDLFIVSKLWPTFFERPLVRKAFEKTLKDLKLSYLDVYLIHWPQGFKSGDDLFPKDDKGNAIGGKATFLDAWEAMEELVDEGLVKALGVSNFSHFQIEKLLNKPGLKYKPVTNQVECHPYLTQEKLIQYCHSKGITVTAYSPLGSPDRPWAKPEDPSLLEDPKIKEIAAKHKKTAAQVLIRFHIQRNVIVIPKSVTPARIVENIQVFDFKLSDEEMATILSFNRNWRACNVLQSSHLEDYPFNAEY

inhibition [1]: inactive
Compound: OC[C@H]1O[C@@H](OCc2cn(Cc3cc(O)c(O)c(O)c3)nn2)[C@H](O)[C@@H](O)[C@@H]1O

inhibition [1]: inactive
Compound: OC[C@H]1O[C@@H](OCCCc2cc(O)c(O)c(O)c2)[C@H](O)[C@@H](O)[C@@H]1O

inhibition [1]: inactive
Compound: OC[C@H]1O[C@@H](n2cc(-c3cc(O)c(O)c(O)c3)nn2)[C@H](O)[C@@H](O)[C@@H]1O

inhibition [2]: 80% | inhibition [3]: inactive | inhibition [4]: inactive | remaining at 144 h, 250 µM [5]: 96% | inhibition [6]: 50% | IC50 [1]: 9 µM
Compound: O=C(N[C@@H]1O[C@H](CO)[C@@H](O)[C@H](O)[C@H]1O)c1cc(O)c(O)c(O)c1

inhibition [1]: inactive
Compound: OC[C@H]1O[C@@H](OCCc2cc(O)c(O)c(O)c2)[C@H](O)[C@@H](O)[C@@H]1O

inhibition [2]: 74% | inhibition [3]: inactive | inhibition [4]: inactive | degraded at 0.25 h, 250 µM [7]: 76% | Stability [8]: Unstable | inhibition [6]: 50% | IC50 [1]: 8 µM
Compound: O=C(O[C@@H]1O[C@H](CO)[C@@H](O)[C@H](O)[C@H]1O)c1cc(O)c(O)c(O)c1

inhibition [1]: inactive
Compound: O=C(Cc1cc(O)c(O)c(O)c1)N[C@@H]1O[C@H](CO)[C@@H](O)[C@H](O)[C@H]1O

— ChEMBL document CHEMBL3108697, “Design of an amide N-glycoside derivative of β-glucogallin: a stable, potent, and specific inhibitor of aldose reductase” (J Med Chem, 2014)
